This passage reports IC50 results from ChEMBL document CHEMBL3994667, “Small Molecule Lysyl Oxidase-like 2 (LOXL2) Inhibitors: The Identification of an Inhibitor Selective for LOXL2 over LOX” (ACS Med Chem Lett, 2017).

This assay deals with T1, Lysyl oxidase homolog 2 (Rattus norvegicus, UniProt B5DF27).
T1 sequence (B5DF27 whole entry): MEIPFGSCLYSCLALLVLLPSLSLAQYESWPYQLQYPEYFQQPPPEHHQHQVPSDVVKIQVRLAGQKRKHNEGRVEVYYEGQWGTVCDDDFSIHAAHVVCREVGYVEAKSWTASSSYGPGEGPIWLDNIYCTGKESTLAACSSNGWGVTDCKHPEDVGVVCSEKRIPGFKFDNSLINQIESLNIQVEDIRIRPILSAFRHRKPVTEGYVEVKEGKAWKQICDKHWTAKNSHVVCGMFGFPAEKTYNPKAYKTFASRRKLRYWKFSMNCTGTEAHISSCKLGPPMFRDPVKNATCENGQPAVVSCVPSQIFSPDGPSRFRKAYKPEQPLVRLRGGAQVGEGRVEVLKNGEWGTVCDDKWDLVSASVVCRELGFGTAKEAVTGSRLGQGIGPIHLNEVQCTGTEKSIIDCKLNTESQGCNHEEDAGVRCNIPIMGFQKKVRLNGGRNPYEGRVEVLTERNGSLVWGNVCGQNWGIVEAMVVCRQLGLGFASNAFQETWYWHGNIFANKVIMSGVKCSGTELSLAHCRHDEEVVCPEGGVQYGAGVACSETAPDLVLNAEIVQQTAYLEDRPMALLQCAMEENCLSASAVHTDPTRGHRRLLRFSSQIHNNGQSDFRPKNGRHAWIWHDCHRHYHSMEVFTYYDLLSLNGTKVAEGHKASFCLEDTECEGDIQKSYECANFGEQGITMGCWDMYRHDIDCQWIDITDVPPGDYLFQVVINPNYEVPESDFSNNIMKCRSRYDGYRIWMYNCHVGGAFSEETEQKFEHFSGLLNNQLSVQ
In words: Inhibition of full length recombinant rat LOXL2 expressed in CHO cells assessed as reduction in H2O2 production using DAP as substrate preincubated for 2 hrs followed by substrate addition measured every 2 minutes for 50 minutes in presence of BSA by Amplex red dye based fluorescence assay. In outline: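 Rodent LOXL2 is tested under the same conditions as the BSA-supplemented assay: conditioned media plus BSA, with DAP as substrate and Amplex Red detection of H2O2. Species are mouse and rat. IC50 is the geometric mean x/÷ geometric standard deviation from 3 determinations.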

Each structure is given as a SMILES string.

What is called IC50 is the point on the concentration scale where inhibition reaches its midpoint. As to `NCc1ccnc(Cl)c1`, the IC50 came out at 136 nM.
